Assays:
Rattus norvegicus [1] = species: Rattus norvegicus; experiment: Inhibition of after-hyperpolarization (AHP) in cultured rat sympathetic neurons; type: functional; details: Sympathetic neuron
In short: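 Compounds from 2 mM MeOH stocks, each tested at two to four concentrations on at least three cells. AHP inhibition was obtained by digitally subtracting blocker records from controls, with the peak difference given as % of control AHP at the same time point.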

Rattus norvegicus [2] = species: Rattus norvegicus; experiment: Equi-effective molar ratio expressed as the ratio of tested compound concentration to that of dequalinium that cause 50% inhibition of the AHP in rat sympathetic neurons; type: functional, Sympathetic neuron

| Structure (SMILES) | IC50 (Rattus norvegicus [1]) [nM] | Ratio (Rattus norvegicus [2]) |
| --- | --- | --- |
| Nc1cc[n+](Cc2ccc(-c3cccc(-c4ccc(C[n+]5ccc(N)c6ccccc65)cc4)n3)cc2)c2ccccc12 | 360 | 0.59 |
| Nc1cc[n+](Cc2ccc(C[n+]3ccc(N)c4ccccc43)cc2)c2ccccc12 | 2800 | 3.7 |
| Nc1cc[n+](Cc2ccc3ccc4ccc(C[n+]5ccc(N)c6ccccc65)cc4c3c2)c2ccccc12 | 200 | 0.33 |
| Nc1cc[n+](Cc2ccc3cc(C[n+]4ccc(N)c5ccccc54)ccc3c2)c2ccccc12 | 490 | 0.83 |
| Nc1cc[n+](Cc2ccc(-c3ccc(-c4ccc(C[n+]5ccc(N)c6ccccc65)cc4)cc3)cc2)c2ccccc12 | 1900 | 2.3 |
| Nc1cc[n+](Cc2ccc(-c3ccc(C[n+]4ccc(N)c5ccccc54)cc3)cc2)c2ccccc12 | 380 | 0.4 |
| Nc1cc[n+](Cc2ccc(CCCc3ccc(C[n+]4ccc(N)c5ccccc54)cc3)cc2)c2ccccc12 | 200 | 0.31 |
| Nc1cc[n+](Cc2ccc(C#Cc3ccc(C[n+]4ccc(N)c5ccccc54)cc3)cc2)c2ccccc12 | 1000 | 1.41 |
| Nc1cc[n+](Cc2ccc3c(c2)Cc2cc(C[n+]4ccc(N)c5ccccc54)ccc2-3)c2ccccc12 | 310 | 0.33 |
| Nc1cc[n+](Cc2ccc(CCc3ccc(C[n+]4ccc(N)c5ccccc54)cc3)cc2)c2ccccc12 | 410 | 0.71 |
| Nc1cc[n+](Cc2ccc(CCCCc3ccc(C[n+]4ccc(N)c5ccccc54)cc3)cc2)c2ccccc12 | 370 | 0.44 |
| Nc1cc[n+](Cc2ccc(/C=C/c3ccc(C[n+]4ccc(N)c5ccccc54)cc3)cc2)c2ccccc12 | 940 | 1.46 |
| Nc1cc[n+](Cc2ccc(Cc3ccc(C[n+]4ccc(N)c5ccccc54)cc3)cc2)c2ccccc12 | 450 | 0.39 |
| Nc1cc[n+](Cc2cccc(-c3cccc(C[n+]4ccc(N)c5ccccc54)c3)c2)c2ccccc12 | 290 | 0.55 |
| Nc1cc[n+](Cc2ccc(/C=C\c3ccc(C[n+]4ccc(N)c5ccccc54)cc3)cc2)c2ccccc12 | 190 | 0.24 |
| Cc1cc(N)c2ccccc2[n+]1CCCCCCCCCC[n+]1c(C)cc(N)c2ccccc21.[Cl-].[Cl-] [DEQUALINIUM CHLORIDE] | 650 | 1 |

From ChEMBL document CHEMBL1129450, “Synthesis, molecular modeling, and K+ channel-blocking activity of dequalinium analogues having semirigid linkers” (J Med Chem, 1996)
